For experiment [1], the system named is HIV-1 BaL. Nature of the experiment: Acute HIV-1 infection assay in primary human CD4+ T cells. The class given is cell-based. Particulars: dose-response; for inhibition of HIV-1 BaL infection: cell-free acute infection of primary human CD4+ T cells. The gist of the method: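 Peptides were stocked at 10 mg/mL in NH4OH and stored frozen. Cell-free infection of primary human CD4+ T cells used CCR5-tropic HIV-1 BaL. Test peptides were titrated for dose-response, and non-sulfated homologous peptides and a scrambled sulfated control peptide were run in parallel. Cell viability was assessed in a separate assay.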

The test system of experiment [2] is binding of BG505 SOSIP.664 trimer to human CCR5. The class given is cell-based, HIV-1. Particulars: Cf2Th/syn-CCR5 canine thymocytes, flow cytometry, dose-response. Summed up: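 Cf2Th/syn-CCR5 cells were harvested at ~80% confluency with enzyme-free dissociation buffer. His-tagged BG505 SOSIP.664 trimer was preincubated with 2-domain sCD4 for 1 h at 4 °C, treated with test compound across a dose range, then bound to cells for 1 h at 4 °C. After washes, bound trimer was detected with PE anti-His antibody (1 h, 4 °C). Cells were fixed in 2% PFA and analysed by flow cytometry. Anti-CCR5 mAb 2D6 confirmed specificity.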
A general note: In flow cytometry, cells or beads pass a laser one at a time.

Experiment [3] has as its system panel of 12 HIV-1 strains. As to the kind of experiment: Infection of CD4+ T cells by a panel of 12 HIV-1 strains. The class given is cell-based. As to conditions: 50 μM. The gist of the method:
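Cell-free infection of purified primary human CD4+ T cells, with each test compound at 50 μM. The panel had eight minimally passaged primary isolates (92US714, 92HT599, 07USLR, 07USPC, 07USSG, subtype B; 97ZA009, 98IN017, subtype C; 93BR019, subtype F) and four laboratory-expanded subtype B strains (BaL, JR-FL, ADA, IIIB). Both CCR5-tropic and CXCR4-using phenotypes were included.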

Experiment [4] deals with recombinant gp120 (strain BaL). As to the kind of experiment: SPR of monomeric gp120 binding to immobilized V2 peptide. More on the design: species or system HIV-1. Particulars: peptide immobilized on CM5, gp120 BaL pre-complexed with CD4-M48U. Summed up:
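The sulfated V2 test peptide was immobilized on a CM5 chip. Recombinant monomeric gp120 BaL (25–400 nM) was preincubated with a 2-fold molar excess of CD4-M48U […]. It was injected for 2 min at 25 μL/min in HBS with 3 mM EDTA and 0.005% Tween-20, followed by 2 min dissociation. Surfaces were regenerated with 4.5 M MgCl2.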

For experiment [5], the system named is soluble, stabilized gp140 trimer (BG505-SOSIP.664). Nature of the experiment: SPR of soluble gp140 trimer binding to immobilized V2 peptide. Further details: species or system HIV-1. As to conditions: SOSIP trimer 12.5-200 nM, absence of the CD4 mimic. The gist of the method: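 The sulfated V2 test peptide was immobilized on a CM5 surface. Unliganded BG505 SOSIP.664 trimer (12.5–200 nM; produced in 293FS cells, lectin-affinity and size-exclusion purified) was injected for 2 min at 25 μL/min in HBS with 3 mM EDTA and 0.005% Tween-20, followed by 2 min dissociation. Regeneration used a brief 4.5 M MgCl2 pulse.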

Experiment [6] deals with sCD4:gp120 complex (gp120 BaL). As to the kind of experiment: NMR trNOESY interaction and competition with gp120/sCD4. The class given is binding, HIV-1. As to conditions: 2D NOESY, 0.8 mM peptide. Summed up:
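The tyrosine-sulfated V2 peptide was 15N-labelled at Ala/Ile/Leu/Phe/Val, at 800 μM (0.8 mM). It was incubated 1 h on ice with 20 μM sCD4, 20 μM recombinant gp120 BaL, or both. Samples were exchanged into 20 mM sodium phosphate pH 6.8, 50 mM NaCl, 0.02% azide, 10% D2O. NOESY was run at 30 °C, 600 MHz, with mixing times 100/250/400 ms. For competition, 0.4 mM peptide was used with 0, 0.8 or 1.6 mM unlabelled sulfated CCR5 N-terminal peptide.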

Where no end group is shown, it is not given here. [ ]: non-standard residue; d: D form. sY = N[C@@H](Cc1ccc(OS(=O)(=O)O)cc1)C(=O)O

Take “DPVLEF[sY]KID[sY]IELAVQK [pSCR-Tys, reference compound]”: in experiment [1], the “inhibition of HIV-1 BaL infection” value is recorded as “did not show significant inhibitory activity”. Besides, the “inhibition of binding of sCD4-activated BG505 SOSIP.664 trimer to CCR5” value (“inhibition of binding … to CCR5” below) in experiment [2] was “limited effects”.

Consider “MDYQVSSPI[sY]DIN[sY]YTSEPSQK [pCCR5-Tys, reference compound]”, for which the “inhibition of HIV-1 BaL infection” value in experiment [1] is “dose-dependent HIV-1 inhibition”. For the same substance, the “inhibition of binding … to CCR5” value in experiment [2] is reported as “Dose-dependent inhibitory effect”. For the same substance, in experiment [3] (purified CD4+ T cells), the “activity against CCR5-tropic isolates” value is recorded as “restricted activity against CCR5-tropic isolates”; the “activity against CXCR4-using (R5X4 and X4) isolates” value is “inactive”.

With KVQKE[sY]ALF[sY]ELDIVPID [pV2α-Tys], the ka in experiment [4] was determined as 48300 M⁻¹ s⁻¹. In addition, the “binding of soluble gp140 trimer to immobilized peptide” value in experiment [5] was “unable to bind”. Moreover, the “trNOE signals (binding) with sCD4:gp120 complex” value in experiment [6] (20 μM sCD4:gp120, 30 °C) is listed as “appearance of numerous NOE crosspeaks”. Also, the “trNOE signals (binding) with gp120 alone” value in experiment [6] (gp120 alone) is “small number of weak trNOE crosspeaks”. In addition, in experiment [6] (sCD4 alone), the “trNOE signals (binding) with sCD4 alone” value is on record as “no pV2α-Tys trNOEs signals were observed”. Also, in experiment [1], the “inhibition of HIV-1 BaL infection” value is on record as “potently inhibited infection”. Also, the “inhibition of binding … to CCR5” value in experiment [2] was “reduced CCR5 binding of the trimer in a dose-dependent fashion”.

On to “Tys177: pV2α version bearing a single sulfated tyrosine at position 177 (KVQKEYALF[sY]ELDIVPID)”, for which, in experiment [1], the “inhibition of HIV-1 BaL infection” value is “exhibited antiviral activity”. Moreover, the “relative potency in inhibition of HIV-1 BaL infection” value in experiment [1] (primary CD4+ T cells, singly vs doubly sulfated peptides) is “more potent than Tys173”.

For the substance KKQKVHALF[sY]KLDIVPIK [pV2αΕ-Tys], the “relative potency over the strain panel” value in experiment [3] (compared to pV2α-Tys) was “generally lower potency compared to pV2α-Tys”. Besides, the “number of resistant HIV-1 strains of 12” value in experiment [3] (purified CD4+ T cells) amounted to 3.

As for “Tys173: pV2α version bearing a single sulfated tyrosine at position 173 (KVQKE[sY]ALFYELDIVPID)”, the “inhibition of HIV-1 BaL infection” value in experiment [1] is on record as “exhibited antiviral activity”.

Values taken from PMC5006643 (EBioMedicine, 2016).
